Test results as given in ChEMBL document CHEMBL6109036, “Azo derivatives of monoterpenes as anti-Helicobacter pylori agents: from synthesis to structure-based target investigation” (RSC Med Chem, 2025).
Converted amounts (≈) assume the structure as drawn.

Columns and labels:
[1] = system: Helicobacter pylori; experiment: Anti-bacterial activity against Helicobacter pylori Clinical isolate F1 measured after 72 hrs incubation by modified broth dilution method; type: functional
[2] = system: Helicobacter pylori; experiment: Bactericidal activity against Helicobacter pylori Clinical isolate F1 measured after 72 hrs of incubation under microaerophilic conditions by modified broth dilution method; type: functional; details: read-out: MBC99.9
How it was run: (§1)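 H. pylori (NCTC 11637, F1, 23, F4). Wells with no visible growth in the MIC assay spotted (10 μL) onto Skirrow agar. Plates incubated 72 h at 37 °C, microaerophilic, 100% humidity. MBC = concentration killing 99.9% of the initial inoculum. Triplicate, on at least three different days.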

[3] = system: Helicobacter pylori; experiment: Anti-bacterial activity against Helicobacter pylori Clinical isolate 23 measured after 72 hrs incubation by modified broth dilution method; type: functional
[4] = system: Helicobacter pylori; experiment: Bactericidal activity against Helicobacter pylori Clinical isolate 23 measured after 72 hrs of incubation under microaerophilic conditions by modified broth dilution method; type: functional; details: read-out: MBC99.9; how it was run: as §1
[5] = system: Helicobacter pylori; experiment: Anti-bacterial activity against Helicobacter pylori NCTC 11637 measured after 72 hrs incubation by modified broth dilution method; type: functional
[6] = system: Helicobacter pylori; experiment: Bactericidal activity against Helicobacter pylori NCTC 11637 measured after 72 hrs of incubation under microaerophilic conditions by modified broth dilution method; type: functional; details: read-out: MBC99.9; how it was run: as §1
[7] = system: Helicobacter pylori; experiment: Anti-bacterial activity against Helicobacter pylori Clinical isolate F4 measured after 72 hrs incubation by modified broth dilution method; type: functional
[8] = system: Helicobacter pylori; experiment: Bactericidal against Helicobacter pylori Clinical isolate F4 measured after 72 hrs of incubation under microaerophilic conditions by modified broth dilution method; type: functional; details: read-out: MBC99.9; how it was run: as §1
[9] = system: Helicobacter pylori; experiment: Anti-bacterial activity against Helicobacter pylori measured after 72 hrs incubation by modified broth dilution method; type: functional
[10] = system: Helicobacter pylori; experiment: Bactericidal against Helicobacter pylori measured after 72 hrs of incubation under microaerophilic conditions by modified broth dilution method; type: functional
How it was run: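 Wells with no visible growth in the MIC assay spotted (10 μL) onto Skirrow agar. Plates incubated 72 h at 37 °C, microaerophilic, 100% humidity. Triplicate, on at least three different days.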

[11] = Cytotoxicity against SV40-immortalized non-tumorigenic human GES1 cells assessed as cell viability measured after 24 hrs by Alamar blue assay; type: toxicity, cell-based
How it was run: (§2)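 GES-1 cells grown in RPMI with 10% FCS, glutamine, pen/strep and 10 mM HEPES at 37 °C, 5% CO2. Exposed to increasing concentrations for 24, 48 or 72 h. Alamar blue then added for 4 h at 37 °C and read at 540 and 630 nm. Percent reduction relative to untreated cells (100%).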

[12] = Cytotoxicity against SV40-immortalized non-tumorigenic human GES1 cells assessed as cell viability measured after 72 hrs by Alamar blue assay; type: toxicity, cell-based; how it was run: as §2
[13] = Cytotoxicity against human HIEC-6 cells assessed as cell viability measured after 24 hrs by MTT assay
[14] = Cytotoxicity against human HIEC-6 cells assessed as cell viability measured after 48 hrs by MTT assay
[15] = Cytotoxicity against human HIEC-6 cells assessed as cell viability measured after 72 hrs by MTT assay
[16] = system: Escherichia coli; experiment: Bactericidal against lactose fermenting Escherichia coli ATCC 25922 measured after 24 hrs of incubation by broth microdilution method; details: ATCC 25922, 24 h, read-out: MBC99.9
[17] = system: Staphylococcus aureus; experiment: Bactericidal against Gram-positive Staphylococcus aureus ATCC 29213 measured after 24 hrs of incubation by broth microdilution method; details: ATCC 29213, 24 h, read-out: MBC99.9
[18] = system: Pseudomonas aeruginosa; experiment: Bactericidal against non-lactose fermenting Pseudomonas aeruginosa ATCC 27853 measured after 24 hrs of incubation by broth microdilution method; details: ATCC 27853, 24 h, read-out: MBC99.9
[19] = system: Escherichia coli; experiment: Anti-bacterial activity against lactose fermenting Escherichia coli ATCC 25922 measured after 24 hrs incubation by modified broth dilution method; details: ATCC 25922, 24 h
[20] = system: Staphylococcus aureus; experiment: Anti-bacterial activity against Gram-positive Staphylococcus aureus ATCC 29213 measured after 24 hrs incubation by modified broth dilution method; details: ATCC 29213, 24 h
[21] = system: Pseudomonas aeruginosa; experiment: Anti-bacterial activity against non-lactose fermenting Pseudomonas aeruginosa ATCC 27853 measured after 24 hrs incubation by modified broth dilution method; details: ATCC 27853, 24 h
[22] = Cytotoxicity against SV40-immortalized non-tumorigenic human GES1 cells assessed as cell viability measured after 48 hrs by Alamar blue assay; type: toxicity, cell-based; how it was run: as §2

Row | SMILES | MIC [1] | MIC [3] | MIC [5] | MIC [7] | MIC50 [9] | MIC90 [9] | MBC [2] | MBC [4] | MBC [6] | MBC [8] | MBC90 [10] | also measured
1 | Cc1cc(O)c(C(C)C)cc1/N=N/c1ccc([N+](=O)[O-])cc1 | 2 µg/mL (≈ 6.68 µM) | 2 µg/mL (≈ 6.68 µM) | 2 µg/mL (≈ 6.68 µM) | 4 µg/mL (≈ 13.4 µM) | 2 µg/mL (≈ 6.68 µM) | 4 µg/mL (≈ 13.4 µM) | 2 µg/mL (≈ 6.68 µM) | 2 µg/mL (≈ 6.68 µM) | 2 µg/mL (≈ 6.68 µM) | 4 µg/mL (≈ 13.4 µM) | 4 µg/mL (≈ 13.4 µM) | IC50 at 24 h [11]: 12.1 µg/mL (≈ 40.4 µM); IC50 at 72 h [12]: 8.44 µg/mL (≈ 28.2 µM); IC50 at 24 h [13]: 13.6 µg/mL (≈ 45.4 µM); IC50 at 48 h [14]: 7.61 µg/mL (≈ 25.4 µM); IC50 at 72 h [15]: 7.61 µg/mL (≈ 25.4 µM); MBC [16]: > 128 µg/mL; MBC [17]: 32 µg/mL (≈ 107 µM); MBC [18]: > 128 µg/mL; MIC [19]: > 128 µg/mL; MIC [20]: 2 µg/mL (≈ 6.68 µM); MIC [21]: > 128 µg/mL
2 | Cc1c(/N=N/c2ccccc2Cl)cc(C(C)C)c(O)c1/N=N/c1ccccc1Cl | 128 µg/mL (≈ 300 µM) | 128 µg/mL (≈ 300 µM) | > 128 µg/mL | 128 µg/mL (≈ 300 µM) | 128 µg/mL (≈ 300 µM) | > 128 µg/mL | > 128 µg/mL | > 128 µg/mL | > 128 µg/mL | > 128 µg/mL | >128 µg/mL | 
3 | Cc1ccccc1/N=N/c1cc(C(C)C)c(O)cc1C | 4 µg/mL (≈ 14.9 µM) | 8 µg/mL (≈ 29.8 µM) | 4 µg/mL (≈ 14.9 µM) | 4 µg/mL (≈ 14.9 µM) | 4 µg/mL (≈ 14.9 µM) | 8 µg/mL (≈ 29.8 µM) | 4 µg/mL (≈ 14.9 µM) | 8 µg/mL (≈ 29.8 µM) | 4 µg/mL (≈ 14.9 µM) | 4 µg/mL (≈ 14.9 µM) | 8 µg/mL (≈ 29.8 µM) | 
4 | COc1ccc(/N=N/c2cc(C=O)cc(OC)c2O)cc1 | 64 µg/mL (≈ 224 µM) | > 128 µg/mL | > 128 µg/mL | > 128 µg/mL | > 128 µg/mL | > 128 µg/mL | 128 µg/mL (≈ 447 µM) | > 128 µg/mL | > 128 µg/mL | > 128 µg/mL | >128 µg/mL | 
5 | CC(=O)Oc1cc(C)c(/N=N/c2ccc([N+](=O)[O-])cc2)cc1C(C)C | 128 µg/mL (≈ 375 µM) | 128 µg/mL (≈ 375 µM) | > 128 µg/mL | > 128 µg/mL | 128 µg/mL (≈ 375 µM) | > 128 µg/mL | 128 µg/mL (≈ 375 µM) | 128 µg/mL (≈ 375 µM) | > 128 µg/mL | > 128 µg/mL | >128 µg/mL | 

Continued, in another order:

Row | MIC [1] | MIC [3] | MIC [5] | MIC [7] | MIC50 [9] | MIC90 [9] | SMILES | MBC [2] | MBC [4] | MBC [6] | MBC [8] | MBC90 [10] | also measured
6 | 2 µg/mL (≈ 6.68 µM) | 2 µg/mL (≈ 6.68 µM) | 2 µg/mL (≈ 6.68 µM) | 4 µg/mL (≈ 13.4 µM) | 2 µg/mL (≈ 6.68 µM) | 4 µg/mL (≈ 13.4 µM) | Cc1ccc(C(C)C)c(/N=N/c2ccc([N+](=O)[O-])cc2)c1O | 4 µg/mL (≈ 13.4 µM) | 2 µg/mL (≈ 6.68 µM) | 2 µg/mL (≈ 6.68 µM) | 4 µg/mL (≈ 13.4 µM) | 4 µg/mL (≈ 13.4 µM) | IC50 at 24 h [11]: 15 µg/mL (≈ 50.1 µM); IC50 at 48 h [22]: 12.1 µg/mL (≈ 40.4 µM); IC50 at 72 h [12]: 12 µg/mL (≈ 40.2 µM); IC50 at 24 h [13]: 15.1 µg/mL (≈ 50.3 µM); IC50 at 48 h [14]: 13.4 µg/mL (≈ 44.7 µM); IC50 at 72 h [15]: 13.3 µg/mL (≈ 44.3 µM); MBC [16]: > 128 µg/mL; MBC [17]: 32 µg/mL (≈ 107 µM); MBC [18]: > 128 µg/mL; MIC [19]: > 128 µg/mL; MIC [20]: 2 µg/mL (≈ 6.68 µM); MIC [21]: > 128 µg/mL
7 | 4 µg/mL (≈ 13.9 µM) | 4 µg/mL (≈ 13.9 µM) | 4 µg/mL (≈ 13.9 µM) | 4 µg/mL (≈ 13.9 µM) | 4 µg/mL (≈ 13.9 µM) | 4 µg/mL (≈ 13.9 µM) | Cc1cc(O)c(C(C)C)cc1/N=N/c1ccccc1Cl | 4 µg/mL (≈ 13.9 µM) | 8 µg/mL (≈ 27.7 µM) | 4 µg/mL (≈ 13.9 µM) | 4 µg/mL (≈ 13.9 µM) | 8 µg/mL (≈ 27.7 µM) | 
